# Measurements from ChEMBL document CHEMBL3232844, “Synthesis and structure activity relationships of schweinfurthin indoles” (2014).
# Experiments:
# Format in all cases: functional
# K562 = assay: Cytotoxicity against human K562 cells; settings: for CC50: read-out: pLC50 (the source's name) (converted); for TGI: read-out: pTGI (converted)
# Summary of the method: (§1)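 Tested in a 60-cell-line human tumor panel screen; the read-out is growth inhibition, reported as GI50 for each cell line.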
# RPMI-8226 = assay: Cytotoxicity against human RPMI8226 cells; settings: for TGI: read-out: pTGI (converted); summary of the method: as §1
# [1] = Cytotoxicity against human EKVX cells; settings: for CC50: read-out: pLC50 (the source's name) (converted); for TGI: read-out: pTGI (converted); summary of the method: as §1
# HOP-92 = assay: Cytotoxicity against human HOP92 cells; settings: for CC50: read-out: pLC50 (the source's name) (converted); for TGI: read-out: pTGI (converted); summary of the method: as §1
# NCI-H23 = assay: Cytotoxicity against human NCI-H23 cells; settings: for CC50: read-out: pLC50 (the source's name) (converted); for TGI: read-out: pTGI (converted); summary of the method: as §1
# COLO 205 = assay: Cytotoxicity against human COLO205 cells; settings: for CC50: read-out: pLC50 (the source's name) (converted); for TGI: read-out: pTGI (converted); summary of the method: as §1
# [2] = Cytotoxicity against human HCT15 cells; settings: for GI50: HCT-15; for CC50: HCT-15, read-out: pLC50 (the source's name) (converted); for TGI: HCT-15, read-out: pTGI (converted); summary of the method: as §1
# SW-620 = assay: Cytotoxicity against human SW620 cells; settings: for CC50: read-out: pLC50 (the source's name) (converted); for TGI: read-out: pTGI (converted)
# Summary of the method: (§2)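 Cell line run as part of the 60-cell-line screening panel; growth inhibition was reported as a GI50 for each line.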
# SF-539 = assay: Cytotoxicity against human SF539 cells; settings: for TGI: read-out: pTGI (converted); for CC50: read-out: pLC50 (the source's name) (converted); summary of the method: as §1
# Malme-3M = assay: Cytotoxicity against human MALME-3M cells; settings: for CC50: read-out: pLC50 (the source's name) (converted); for TGI: read-out: pTGI (converted); summary of the method: as §1
# NCI-H522 = assay: Cytotoxicity against human NCI-H522 cells; settings: for CC50: read-out: pLC50 (the source's name) (converted); for TGI: read-out: pTGI (converted); summary of the method: as §1
# SK-MEL-28 = assay: Cytotoxicity against human SK-MEL-28 cells; settings: for CC50: read-out: pLC50 (the source's name) (converted); for TGI: read-out: pTGI (converted); summary of the method: as §1
# IGROV-1 = assay: Cytotoxicity against human IGROV1 cells; settings: for CC50: read-out: pLC50 (the source's name) (converted); for TGI: read-out: pTGI (converted); summary of the method: as §1
# [3] = Cytotoxicity against human OVCAR5 cells; settings: for GI50: OVCAR-5; for CC50: OVCAR-5, read-out: pLC50 (the source's name) (converted); for TGI: OVCAR-5, read-out: pTGI (converted); summary of the method: as §1
# DU-145 = assay: Cytotoxicity against human DU145 cells; settings: for TGI: read-out: pTGI (converted); summary of the method: as §1
# [4] = Cytotoxicity against human Hs578T cells; settings: Hs-578T; for TGI: read-out: pTGI (converted); summary of the method: as §1
# T47D = assay: Cytotoxicity against human T47D cells; settings: for CC50: read-out: pLC50 (the source's name) (converted); for TGI: read-out: pTGI (converted); summary of the method: as §2
compound,measurement,setting,value
COc1cc(/C=C/c2cc(O)c3ccn(C)c3c2)cc2c1O[C@]1(C)CC[C@@H](O)C(C)(C)[C@H]1C2,GI50,K562,794 nM
same,CC50,K562,> 100 µM
same,TGI,K562,> 100 µM
same,GI50,RPMI-8226,70.8 nM
same,CC50,RPMI-8226; read-out: pLC50 (the source's name) (converted),> 100 µM
same,TGI,RPMI-8226,1620 nM
same,GI50,[1],4.27 µM
same,CC50,[1],> 100 µM
same,TGI,[1],85.1 µM
same,GI50,HOP-92,525 nM
same,CC50,HOP-92,> 100 µM
same,TGI,HOP-92,5.62 µM
same,GI50,NCI-H23,2450 nM
same,CC50,NCI-H23,> 100 µM
same,TGI,NCI-H23,30.2 µM
same,GI50,COLO 205,1660 nM
same,CC50,COLO 205,7.08 µM
same,TGI,COLO 205,3.47 µM
same,GI50,[2],832 nM
same,CC50,[2],> 100 µM
same,TGI,[2],4.37 µM
same,GI50,SW-620,1020 nM
same,CC50,SW-620,> 100 µM
same,TGI,SW-620,3240 nM
same,GI50,SF-539,105 nM
same,TGI,SF-539,1380 nM
same,GI50,Malme-3M,309 nM
same,CC50,Malme-3M,> 100 µM
same,TGI,Malme-3M,49 µM
same,GI50,NCI-H522,1450 nM
same,CC50,NCI-H522,> 100 µM
same,TGI,NCI-H522,4.37 µM
same,GI50,SK-MEL-28,832 nM
same,CC50,SK-MEL-28,> 100 µM
same,TGI,SK-MEL-28,16.2 µM
same,GI50,IGROV-1,2820 nM
same,CC50,IGROV-1,> 100 µM
same,TGI,IGROV-1,46.8 µM
same,GI50,[3],12.3 µM
same,CC50,[3],> 100 µM
same,TGI,[3],77.6 µM
same,GI50,DU-145,3.8 µM
same,LC50 (50% lethal concentration),DU-145,> 100 µM
same,TGI,DU-145,91.2 µM
same,GI50,[4],141 nM
same,LC50,[4],> 100 µM
same,TGI,[4],20.4 µM
same,GI50,T47D,5.62 µM
same,CC50,T47D,> 100 µM
same,TGI,T47D,60.3 µM
COc1cc(/C=C/c2cc(OC)c3c(CC=C(C)C)c[nH]c3c2)cc2c1O[C@]1(C)CC[C@@H](O)C(C)(C)[C@H]1C2,GI50,K562,309 nM
same,CC50,K562,> 100 µM
same,TGI,K562,1.38 µM
same,GI50,RPMI-8226,77.6 nM
same,TGI,RPMI-8226,355 nM
same,GI50,[1],0.832 µM
same,CC50,[1],> 100 µM
same,TGI,[1],6.61 µM
same,GI50,HOP-92,178 nM
same,CC50,HOP-92,93.3 µM
same,TGI,HOP-92,5.62 µM
same,GI50,NCI-H23,646 nM
same,CC50,NCI-H23,26.9 µM
same,TGI,NCI-H23,3.55 µM
same,GI50,COLO 205,219 nM
same,CC50,COLO 205,1.55 µM
same,TGI,COLO 205,0.479 µM
same,GI50,[2],174 nM
same,CC50,[2],6.17 µM
same,TGI,[2],1.35 µM
same,GI50,SW-620,288 nM
same,CC50,SW-620,4.07 µM
same,TGI,SW-620,1120 nM
same,GI50,SF-539,50.1 nM
same,CC50,SF-539,2.51 µM
same,TGI,SF-539,309 nM
same,GI50,Malme-3M,2000 nM
same,CC50,Malme-3M,91.2 µM
same,TGI,Malme-3M,8.71 µM
same,GI50,NCI-H522,646 nM
same,CC50,NCI-H522,5.25 µM
same,TGI,NCI-H522,2 µM
same,GI50,SK-MEL-28,347 nM
same,CC50,SK-MEL-28,15.8 µM
same,TGI,SK-MEL-28,2.24 µM
same,GI50,IGROV-1,1660 nM
same,CC50,IGROV-1,> 100 µM
same,TGI,IGROV-1,41.7 µM
same,GI50,[3],1.55 µM
same,CC50,[3],51.3 µM
same,TGI,[3],7.24 µM
same,GI50,DU-145,2.04 µM
same,LC50 (50% lethal concentration),DU-145,46.8 µM
same,TGI,DU-145,15.1 µM
same,GI50,[4],53.7 nM
same,LC50,[4],> 100 µM
same,TGI,[4],0.692 µM
same,GI50,T47D,1.74 µM
same,CC50,T47D,> 100 µM
same,TGI,T47D,17 µM
COc1cc(/C=C/c2cc(O)c3c(c2)C[C@@H]2C(C)(C)[C@H](O)CC[C@@]2(C)O3)cc2c1ccn2C,GI50,K562,81.3 nM
same,CC50,K562,89.1 µM
same,TGI,K562,6.31 µM
same,GI50,[1],4.07 µM
same,CC50,[1],64.6 µM
same,TGI,[1],22.9 µM
same,GI50,HOP-92,955 nM
same,CC50,HOP-92,89.1 µM
same,TGI,HOP-92,12.6 µM
same,GI50,NCI-H23,1380 nM
same,CC50,NCI-H23,44.7 µM
same,TGI,NCI-H23,15.5 µM
same,GI50,COLO 205,5620 nM
same,CC50,COLO 205,42.7 µM
same,TGI,COLO 205,17.8 µM
same,GI50,[2],2950 nM
same,CC50,[2],33.9 µM
same,TGI,[2],6.76 µM
same,CC50,SW-620,18.6 µM
same,GI50,SF-539,1620 nM
same,CC50,SF-539,45.7 µM
same,TGI,SF-539,13200 nM
same,GI50,NCI-H522,5890 nM
same,GI50,SK-MEL-28,145 nM
same,CC50,SK-MEL-28,45.7 µM
same,TGI,SK-MEL-28,17.4 µM
same,GI50,IGROV-1,10700 nM
same,CC50,IGROV-1,89.1 µM
same,TGI,IGROV-1,25.7 µM
same,GI50,[3],11.2 µM
same,CC50,[3],53.7 µM
same,TGI,[3],21.9 µM
same,GI50,DU-145,5.62 µM
same,LC50 (50% lethal concentration),DU-145,42.7 µM
same,TGI,DU-145,19.1 µM
same,GI50,[4],22.9 nM
same,LC50,[4],89.1 µM
same,TGI,[4],3.55 µM
same,GI50,T47D,7.41 µM
same,CC50,T47D,63.1 µM
same,TGI,T47D,23.4 µM
